The nature of data set [1]: cell toxicity assay, CCK-8 kit. Particulars: human, HEK293T cells. In kind it is cell-based. The method in brief: (§1)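 HEK293T cells (DMEM, 10% FBS) seeded one day before treatment. Test compound added in […] for 24 h. CCK-8 (WST-8) reagent then added for 60 min at 37 °C, 5% CO2, and A450 read. CC50 derived from viability relative to DMSO-treated cells.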
A general note: Formazan colour is commonly taken as a measure of viable cells.

For data set [2], the target named is SARS-CoV-2 RdRp in the presence of nsp14 and nsp10 (Severe acute respiratory syndrome coronavirus 2, UniProt P0DTD1). Description: cell-based CoV-RdRp-Gluc system with nsp10/nsp14 proofreading function. The conditions noted are these: EC50 with nsp14/nsp10 over EC50 without.
A further data set has as its system HCoV-OC43. Description: anti-coronavirus CPE inhibition assay. In kind it is cell-based. Particulars: read-out: EC50 HCoV-OC43 (CPE inhibition). The method in brief: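 HCT-8 cells (DMEM, 10% heat-inactivated FBS) seeded at 2 × 10^4/well for 24 h. Infected with HCoV-OC43 strain VR-1558 at MOI 0.1 in 2% FBS medium; two-fold serial dilutions of test compound (0.195–50 μM) added 1 h post-infection. Incubated 5 days at 33 °C, then MTS 3 h at 37 °C, A490. Means ± SD, three independent experiments.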

Data set [3] in a line: toxicity after incubation for 5 days in HCT-8 cells. In kind it is cell-based. The conditions noted are these: human, HCT-8 cells.
Data set [4] concerns the target T1, SARS-CoV-2 RdRp (Severe acute respiratory syndrome coronavirus 2, UniProt P0DTD1). Particulars: for inhibition ratio against SARS-CoV-2 RdRp: 10 μM, library screen; for TI (CC50/EC50): CC50 HEK293T / RdRp EC50.
The subject of a further data set is HEK293T cells. Briefly: cell toxicity assay, CCK-8 kit. In kind it is cell-based. Particulars: HEK293T, 24 h, CCK-8. The method in brief:
as §1

Another data set deals with HCoV-NL63. Briefly: anti-coronavirus CPE inhibition assay. In kind it is cell-based. The conditions noted are these: read-out: EC50 HCoV-NL63 (CPE inhibition); LLC-MK2, MOI 0.01, 5 days, MTS. Summed up:
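LLC-MK2 cells (DMEM, 10% heat-inactivated FBS) seeded at 2 × 10^4/well for 24 h. Infected with HCoV-NL63 strain Amsterdam I at MOI 0.01 in 2% FBS medium; test compound in two-fold dilutions (0.195–50 μM) given 1 h post-infection. Incubated 5 days at 33 °C; MTS 3 h at 37 °C, A490. Means ± SD, three independent experiments.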

For a further data set, the system named is HCT-8 cells. Description: toxicity after incubation for 5 days in HCT-8 cells. The data set is classed as cell-based. The conditions noted are these: read-out: Toxicity CC50 HCT-8; incubation for 5 days.
In the next data set the test system is LLC-MK2 cells. Briefly: toxicity after incubation for 5 days in LLC-MK2 cells. In kind it is cell-based. Particulars: read-out: Toxicity CC50 LLC-MK2.
Data set [5] addresses T1, SARS-CoV-2 RdRp. Description: CoV-Gluc plus- and minus-strand RNA by real-time qRT-PCR. In kind it is cell-based. Particulars: HEK293T, 2 μM or 10 μM, 24 h.
The target of data set [6] is T1, SARS-CoV-2 RdRp. Briefly: Bio layer interferometry binding assay. Particulars: data not shown. (In general: BLI is a label-free optical method that tracks binding on a fibre tip over time.)
Setting [7] is: Betacoronavirus 1, OC43, HCT-8, 120 h.

SMILES strings stand for the structures. Several values for one entry are separate records, joined by “and”; a condition that tells them apart may be missing. Equal values may be shown once. Read-outs that look alike come from different tables or passages of the source. Where only a bound is given, the exact number is not on record here.

The values below come from publication PMC8800165 (Antiviral Research, 2022).

As to `Nc1nc(F)nc2c1ncn2[C@@H]1O[C@H](COP(=O)(O)O)[C@@H](O)[C@@H]1O` [Fludarabine Phosphate], the midpoint of cytotoxicity in data set [1], the CC50 at 24 h, lay at 65.2 µM. Moreover, in data set [2], the “Ratio (12 + 14/12)” value stood at 7.19. The EC50 (in general, the concentration that produces a half-maximal response) with HCoV-OC43 (setting [7]) worked out at 3.11 µM. For the same compound, half-maximal cytotoxicity in [3] (CC50 at 5 days) was put at 37.5 ± 1.62 µM. Besides, at SARS-CoV-2 RdRp [4], the “inhibition ratio against SARS-CoV-2 RdRp” value is 89.78% and > 75%; the “TI (CC50/EC50)” value is listed as 70.15.

As for `Nc1ncnc2c1c(I)cn2[C@@H]1O[C@H](CO)[C@@H](O)[C@H]1O` [5-Iodotubercidin], the CC50 (usually the concentration at which the toxic effect on the cells reaches its halfway point) in the data set on HEK293T cells is 59.5 µM; with HCT-8 cells it was 46.9 ± 2.37 µM; in the data set on LLC-MK2 cells, 45.6 ± 5.15 µM. Also, the “Ratio (12 + 14/12)” value in data set [2] was 1.89. Moreover, the EC50 was 1.56 µM in the data set with HCoV-OC43 (HCT-8, MOI 0.1, 5 days, MTS) and 3.62 µM in the data set on HCoV-NL63. In addition, the “levels of plus-strand and minus-strand Gluc RNA” value at SARS-CoV-2 RdRp [5] is recorded as “even better than the Remdesivir”. The “binding activity upon SARS-CoV-2 RdRp” value on SARS-CoV-2 RdRp [6] is given as “did not detect the binding activity”. The “inhibition ratio against SARS-CoV-2 RdRp” value at SARS-CoV-2 RdRp [4] is 85.69% and > 75%. Moreover, the “TI (CC50/EC50)” value at SARS-CoV-2 RdRp [4] amounted to 79.28.

`Nc1nc(F)nc2c1ncn2[C@@H]1O[C@H](CO)[C@@H](O)[C@@H]1O` [Fludarabine] yielded a CC50 at 24 h in [1] of 53.6 µM. Besides, the “Ratio (12 + 14/12)” value in data set [2] is 11.53. Moreover, the EC50 in the data set on HCoV-OC43 (setting [7]) is 4.56 µM. Also, the CC50 at 5 days in data set [3] is 40.4 ± 8.16 µM. Besides, on SARS-CoV-2 RdRp [4], the “inhibition ratio against SARS-CoV-2 RdRp” value was 88.71% and > 75%; the “TI (CC50/EC50)” value was 50.58.

With `Nc1nc2c(ncn2[C@H]2C[C@H](O)[C@@H](CO)O2)c(=S)[nH]1` [6-Thio-dG, 6-Thio-20-Deoxyguanosine], the CC50 with HEK293T cells was above 100 µM; in the data set with HCT-8 cells it was 63 ± 3.52 µM; in the data set with LLC-MK2 cells it was 68 ± 7.03 µM. In [2], the “Ratio (12 + 14/12)” value turned out to be 8.04. Besides, the EC50 in the data set with HCoV-OC43 (HCT-8, MOI 0.1, 5 days, MTS) was found to be 6.5 µM; with HCoV-NL63, 9.53 µM. In addition, the “inhibition ratio against SARS-CoV-2 RdRp” value at SARS-CoV-2 RdRp [4] is 75.19% and > 75%.

`CCC(CC)COC(=O)[C@H](C)N[P@](=O)(OC[C@H]1O[C@@](C#N)(c2ccc3c(N)ncnn23)[C@H](O)[C@@H]1O)Oc1ccccc1` [Remdesivir] had a half-maximal cytotoxic concentration (CC50) at 24 h in data set [1] above 100 µM. For the same compound, the “TI (CC50/EC50)” value at SARS-CoV-2 RdRp [4] is above 93.46.
